From PubChem BioAssay
Calls of active or inactive are those of the source.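 Rule for the calls: active = current rise at least 3 SD above the untreated control mean in each of two repeat wells; inactive = the rest.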

The compounds below were run against Potassium voltage-gated channel subfamily KQT member 1 (Homo sapiens) (UniProt P51787) (assay: KCNQ1 activators by electrophysiology – IonWorks patch clamp, KCNQ1-CHO cells, orthogonal assay for KCNQ1 potentiator project, confirmation (AID 493184)). Conditions: automated patch clamp current, at 10 µM.
Chain of Potassium voltage-gated channel subfamily KQT member 1 (Homo sapiens) (P51787 whole entry, looked up): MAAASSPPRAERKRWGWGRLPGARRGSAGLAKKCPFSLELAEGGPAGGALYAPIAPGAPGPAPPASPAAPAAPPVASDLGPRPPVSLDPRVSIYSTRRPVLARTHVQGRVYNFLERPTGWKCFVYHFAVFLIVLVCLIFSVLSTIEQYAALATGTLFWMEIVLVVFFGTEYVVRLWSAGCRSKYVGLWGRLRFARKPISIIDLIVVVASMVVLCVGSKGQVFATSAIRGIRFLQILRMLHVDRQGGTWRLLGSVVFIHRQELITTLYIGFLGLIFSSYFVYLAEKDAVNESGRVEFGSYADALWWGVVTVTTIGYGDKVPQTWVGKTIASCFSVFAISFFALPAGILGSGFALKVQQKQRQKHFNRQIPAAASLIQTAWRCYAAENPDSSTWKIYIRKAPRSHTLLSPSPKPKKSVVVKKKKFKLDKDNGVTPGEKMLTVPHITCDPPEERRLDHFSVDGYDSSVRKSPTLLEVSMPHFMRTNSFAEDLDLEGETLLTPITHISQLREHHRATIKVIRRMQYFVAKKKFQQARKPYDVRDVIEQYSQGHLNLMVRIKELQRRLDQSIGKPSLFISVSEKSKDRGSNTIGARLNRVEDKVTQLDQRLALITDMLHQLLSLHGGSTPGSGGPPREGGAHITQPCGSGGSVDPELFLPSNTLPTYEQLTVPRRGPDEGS
How it was run: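 assay system = KCNQ1-expressing CHO cells | medium = external bath solution at pH 7.4 | probe or stimulus = 2,000 ms depolarization, -90 to +40 mV | compound dosing = 10 µM final, single point | measured by = automated voltage clamp, amphotericin B perforated patch | measure = percent current increase versus pre-compound level | replication = duplicates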

outcome, inactive:
Cc1nn(-c2ccccc2)c(Cl)c1/C=C1\SC(=S)NC1=O
CCOc1ccc(NC(=O)C2CCN(S(=O)(=O)c3cccnc3)CC2)cc1
Cc1cnc(NC(=O)c2ccc(-c3nc4ccccc4s3)o2)s1
CCCCOC(=S)NC(=O)c1sc2ccccc2c1Cl
O=C(NC(=S)Nc1ccc(N2CCCCC2)cc1)c1cccs1
O=Cc1c(F)cccc1N1CCCC1
CC(C)(C)C1(O)CC(C(F)(F)F)=NN1C(=O)Cc1ccc([N+](=O)[O-])cc1 (stereo not given)
CC(CCc1ccccc1)NC(=O)COc1cc(F)ccc1[N+](=O)[O-] (stereo not given)
Cc1sc(-n2c(C)cc(/C=N/n3cnnc3)c2C)c(C#N)c1C
COc1ccc(CCN(C)CC(O)COc2c(C)ccc(C)c2C)cc1OC (stereo not given)
